The term IC50 denotes the concentration that inhibits the measured activity by half.

Active and inactive are the calls of the source. The calls are words filed in the database; no cut-off is given here. Non-standard residues stand in square brackets, D forms with d. Residues, ends and D or L forms follow the SMILES beside them. *: point of attachment. NMeF = CN[C@@H](Cc1ccccc1)C(=O)O; NMeV = CN[C@H](C(=O)O)C(C)C; Butyryl = CCCC(=O)*; X1 = CN(Cc1nccs1)*

In assay [1] the target is T1, Sterol O-acyltransferase 1 (Chlorocebus aethiops, UniProt O77760).
T1 sequence (O77760 whole entry): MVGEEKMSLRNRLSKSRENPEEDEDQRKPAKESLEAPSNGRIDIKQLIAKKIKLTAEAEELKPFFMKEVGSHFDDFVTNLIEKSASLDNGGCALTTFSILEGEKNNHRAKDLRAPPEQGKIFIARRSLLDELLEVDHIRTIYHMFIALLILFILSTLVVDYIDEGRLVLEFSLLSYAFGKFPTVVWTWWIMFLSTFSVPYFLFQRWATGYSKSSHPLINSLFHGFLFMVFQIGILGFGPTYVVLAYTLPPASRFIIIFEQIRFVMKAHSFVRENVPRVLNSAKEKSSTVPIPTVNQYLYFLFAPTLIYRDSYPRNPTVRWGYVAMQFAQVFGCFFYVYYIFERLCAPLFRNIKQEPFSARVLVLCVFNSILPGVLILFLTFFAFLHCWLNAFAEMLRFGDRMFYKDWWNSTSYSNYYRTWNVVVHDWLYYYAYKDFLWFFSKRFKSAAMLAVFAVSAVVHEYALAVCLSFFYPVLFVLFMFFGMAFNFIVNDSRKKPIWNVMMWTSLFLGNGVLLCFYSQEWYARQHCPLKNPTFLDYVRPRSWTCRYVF
Put plainly: Inhibition of African green monkey SOAT1 expressed in CHO cell microsomal fractions assessed as reduction in neutral lipid synthesis incubated for 5 mins using [1-14C]oleoyl-CoA by thin-layer chromatography.

For assay [2], the target named is T1, Sterol O-acyltransferase 1. Put plainly: Inhibition of African green monkey SOAT1 expressed in CHO cells assessed as reduction in neutral lipid synthesis incubated for 6 hrs using [1-14C]oleic acid by thin-layer chromatography. The class given is cell-based. The procedure, abridged:
(§1)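 CHO cells stably expressing monkey SOAT1 or SOAT2 in Ham's F-12 with 10% FBS, plated 1.25 × 10^5 cells/well, recovered overnight, ≥80% confluent. Sample added from 0–1 mg/mL MeOH stocks together with [1-14C]oleic acid (1 nmol) for 6 h at 37 °C. Lipids Bligh–Dyer extracted and separated by TLC; [14C]cholesteryl ester quantified vs control. IC50 from duplicated experiments.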

The test system of assay [3] is HeLa. Put plainly: Growth inhibition of human HeLa cells incubated for 72 hrs by MTT assay. In kind it is functional, cell-based. The procedure, abridged: (§2)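 HeLa (DMEM) or HL60 (RPMI) cells, 10% heat-inactivated FBS, 37 °C, 5% CO2. HeLa seeded 2 × 10^4 cells/well and cultured overnight; HL60 seeded 1 × 10^5 cells/well. Exposed to a range of concentrations for 72 h; proliferation read by MTT; IC50 reported.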
(Tetrazolium dyes change colour on reduction, which living cells bring about.)

For a further assay, the system named is HL-60. The assay can be described thus: Growth inhibition of human HL60 cells incubated for 72 hrs by MTT assay. In kind it is functional, cell-based. The conditions noted are these: HL-60, 72 h. The procedure, abridged: as §2
For assay [4], the target named is T2, Sterol O-acyltransferase 2 (Chlorocebus aethiops, UniProt O77759).
T2 sequence (O77759 whole entry): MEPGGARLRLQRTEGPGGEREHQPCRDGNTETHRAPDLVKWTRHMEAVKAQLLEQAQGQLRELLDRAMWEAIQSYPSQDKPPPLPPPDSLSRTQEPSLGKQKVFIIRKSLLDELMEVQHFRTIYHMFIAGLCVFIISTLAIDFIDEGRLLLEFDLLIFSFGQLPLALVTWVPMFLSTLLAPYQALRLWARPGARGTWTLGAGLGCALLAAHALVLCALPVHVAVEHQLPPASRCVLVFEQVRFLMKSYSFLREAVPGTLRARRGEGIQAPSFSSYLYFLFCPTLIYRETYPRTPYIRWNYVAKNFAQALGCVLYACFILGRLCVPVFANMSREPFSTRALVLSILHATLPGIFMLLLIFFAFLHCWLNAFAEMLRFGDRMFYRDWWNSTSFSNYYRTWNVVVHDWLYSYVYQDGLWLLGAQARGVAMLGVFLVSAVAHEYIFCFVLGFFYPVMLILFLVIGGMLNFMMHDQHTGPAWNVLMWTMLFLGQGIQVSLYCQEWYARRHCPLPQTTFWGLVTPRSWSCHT
The assay can be described thus: Inhibition of African green monkey SOAT2 expressed in CHO cells assessed as reduction in neutral lipid synthesis incubated for 6 hrs using [1-14C]oleic acid by thin-layer chromatography. In kind it is cell-based. The procedure, abridged: as §1

The target of assay [5] is T2, Sterol O-acyltransferase 2. Put plainly: Inhibition of African green monkey SOAT2 expressed in CHO cell microsomal fractions assessed as reduction in neutral lipid synthesis incubated for 5 mins using [1-14C]oleoyl-CoA by thin-layer chromatography.
In assay [6] the test system is HeLa. Put plainly: Induction of cell killing in human HeLa cells assessed as reduction in cell viability at 1 to 30 uM incubated for 48 hrs in presence of 50 uM Z-VAD-FMK by trypan blue dye exclusion method. In kind it is functional, cell-based. The procedure, abridged:
(§3)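 HeLa seeded 4 × 10^4 cells/well, cultured overnight, then preincubated 30 min with or without 50 μM Z-VAD-FMK. Compound added at various concentrations for 48 h. Cells stained with 0.8 mg/mL trypan blue; viability from counts of stained (dead) cells. Mean ± SD of quadruplicates.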

Assay [7] has as its system HeLa. Put plainly: Induction of apoptosis in human HeLa cells assessed as induction of caspase-3 activation incubated for 24 hrs using Ac-DEVD-pNA as substrate by spectrophotometry. In kind it is functional, cell-based. An outline of the steps: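 Exponentially growing HeLa, 2 × 10^6 cells per 60 mm dish, incubated 12 h at 37 °C, then treated 24 h. Cells washed in cold PBS, lysed by three freeze–thaw cycles plus 15 min on ice, and clarified at 15000g. Lysate incubated with Ac-DEVD-pNA, 37 °C, 4 h; p-nitroaniline read at 405 nm. Activity relative to 1% MeOH control; triplicates; tunicamycin positive control.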

The test system of assay [8] is HeLa. Put plainly: Induction of cell killing in human HeLa cells assessed as reduction in cell viability at 1 to 30 uM incubated for 48 hrs by trypan blue dye exclusion method. The class given is functional, cell-based. The procedure, abridged:
as §3

With `CCCC(=O)N[C@H](C(=O)N1CCC[C@H]1C(=O)N(C)[C@@H](Cc1ccccc1)C(=O)N[C@@H](CC(C)C)C(=O)N(C)[C@H](C(=O)N(C)Cc1nccs1)C(C)C)C(C)C` (Butyryl-VP[NMeF]L[NMeV]-X1), the IC50 in [1] was 11 µM; in assay [2], more than 12 µM; with HeLa [3], 43 µM; in the assay on HL-60, more than 100 µM; in assay [4] it was 9.6 µM; in assay [5], more than 32 µM.
Turning to `COc1c([C@H](CC(C)C)OC(C)=O)ccc2c1C(=O)OCc1cc(C)cc(O)c1O2`, the IC50 in assay [1] worked out at 0.9 µM; in assay [2], 2.5 µM; in assay [4], 1.5 µM; in assay [5] it was 1.8 µM.
On to `CCCC(=O)N(C)[C@H](C(=O)N1CCC[C@H]1C(=O)N(C)[C@@H](Cc1ccccc1)C(=O)N[C@@H](CC(C)C)C(=O)N(C)[C@H](C(=O)N(C)Cc1nccs1)C(C)C)C(C)C` (Butyryl-[NMeV]P[NMeF]L[NMeV]-X1), for which the IC50 came out at 1.8 µM in [1]; 1.8 µM in [2]; 29 µM with HeLa [3]; 30 µM in the assay with HL-60; 1.3 µM in assay [4]; 9.6 µM in [5].
Turning to `CCCC(=O)N(C)[C@H](C(=O)N1CCC[C@H]1C(=O)N(C)[C@@H](Cc1ccccc1)C(=O)N[C@@H](CC(C)C)C(=O)N[C@H](C(=O)N(C)Cc1nccs1)C(C)C)C(C)C` (Butyryl-[NMeV]P[NMeF]LV-X1), the IC50 in [1] came out at 6.8 µM; in [2] it was 6.9 µM; in the assay with HeLa [3] it was 4.5 µM; in the assay on HL-60, 19 µM; in assay [4], 2.5 µM; in assay [5] it was 9.9 µM. Further, the result in the assay with HeLa [6] was inactive. In addition, the Activity result with HeLa [7] was “Dose-dependent effect”. Besides, the outcome in the assay with HeLa [8] was Active.
